Calls of active or inactive are those of the source. The calls are words filed in the database; no cut-off is given here. Where a SMILES comes first, the peptide text is derived from it. Bridges are numbered along the chain shown (N, C = ends). [ ]: non-standard residue; d: D form. The star is where a group is joined. NH(β-GlcNAc) = CC(=O)N[C@@H]1[C@@H](O)[C@H](O)[C@@H](CO)O[C@H]1N*; Dap = NC[C@H](N)C(=O)O
Assays:
[1] = test system: Substance-K receptor (Homo sapiens), P21452 [N110A]; experiment: Binding affinity against N110A human neurokinin-2 receptor (hNK-2R) using [3H]nepadutant as a radioligand; UB is Undetectable Binding
Chain of Substance-K receptor (Homo sapiens), P21452 [N110A] (P21452 whole entry N110A): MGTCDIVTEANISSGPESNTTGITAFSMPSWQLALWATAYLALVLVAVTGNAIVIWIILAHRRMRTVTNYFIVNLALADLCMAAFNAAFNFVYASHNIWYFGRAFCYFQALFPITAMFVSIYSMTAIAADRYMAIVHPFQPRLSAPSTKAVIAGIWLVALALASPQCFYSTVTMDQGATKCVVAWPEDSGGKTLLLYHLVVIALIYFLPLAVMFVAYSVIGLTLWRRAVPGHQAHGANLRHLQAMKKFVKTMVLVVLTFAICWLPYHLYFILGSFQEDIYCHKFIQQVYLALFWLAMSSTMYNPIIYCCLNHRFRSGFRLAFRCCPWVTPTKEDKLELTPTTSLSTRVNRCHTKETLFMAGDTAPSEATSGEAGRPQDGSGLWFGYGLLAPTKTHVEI
Procedure, shortened: (§1)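 Membranes from cells stably transfected with wild-type or mutant hNK-2R, incubated with [3H]nepadutant for 60 min at 20 °C in 50 mM Tris-HCl pH 7.4 containing peptidase inhibitors, 150 mM NaCl, 5 mM MnCl2 and 1 g/L BSA. Competitors ranged 0.3 pM–10 μM. Nonspecific binding was defined with 1 mM unlabeled ligand. Bound label was collected by filtration and counted. Means from ≥3 duplicate experiments.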

[2] = target: T1, Substance-K receptor (Homo sapiens) (UniProt P21452); experiment: Binding affinity against wild-type human Wild-type tachykinin receptor 2 (hNK-2R) using [125I]-NKA as a radioligand
T1 sequence (whole entry): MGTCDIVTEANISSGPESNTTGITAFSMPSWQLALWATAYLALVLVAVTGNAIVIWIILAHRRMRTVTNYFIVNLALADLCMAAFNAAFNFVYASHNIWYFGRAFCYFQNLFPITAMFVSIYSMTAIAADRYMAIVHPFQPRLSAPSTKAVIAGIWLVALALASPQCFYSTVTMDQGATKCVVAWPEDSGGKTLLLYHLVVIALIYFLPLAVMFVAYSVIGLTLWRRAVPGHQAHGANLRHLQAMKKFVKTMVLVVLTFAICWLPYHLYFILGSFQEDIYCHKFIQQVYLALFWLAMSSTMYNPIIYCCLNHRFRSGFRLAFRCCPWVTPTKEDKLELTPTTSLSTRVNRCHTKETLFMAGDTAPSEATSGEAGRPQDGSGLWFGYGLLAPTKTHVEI

[3] = test system: Substance-K receptor (Homo sapiens), P21452 [Q109A]; experiment: Binding affinity against Q109A human neurokinin-2 receptor (hNK-2R) using [3H]nepadutant as a radioligand; procedure, shortened: as §1
Chain of Substance-K receptor (Homo sapiens), P21452 [Q109A] (P21452 whole entry Q109A): as the sequence (P21452 whole entry N110A) above, with Q109A, A110N counted along it

[4] = target: T1, Substance-K receptor (Homo sapiens); experiment: Binding affinity against wild type human Wild-type tachykinin receptor 2 (hNK-2R) using [3H]nepadutant as a radioligand; procedure, shortened: as §1
[5] = test system: Substance-K receptor (Homo sapiens), P21452 [Y169A]; experiment: Binding affinity against Y169A human neurokinin-2 receptor (hNK-2R) using [3H]nepadutant as a radioligand; procedure, shortened: as §1
Chain of Substance-K receptor (Homo sapiens), P21452 [Y169A] (P21452 whole entry Y169A): as the sequence (P21452 whole entry N110A) above, with A110N, Y169A counted along it

[6] = test system: Substance-K receptor (Homo sapiens), P21452 [F293A]; experiment: Binding affinity against F293A human neurokinin-2 receptor (hNK-2R) using [3H]nepadutant as a radioligand; procedure, shortened: as §1
Chain of Substance-K receptor (Homo sapiens), P21452 [F293A] (P21452 whole entry F293A): as the sequence (P21452 whole entry N110A) above, with A110N, F293A counted along it

In the case of CC(=O)N[C@@H]1[C@@H](O)[C@H](O)[C@@H](CO)O[C@H]1NC(=O)C[C@@H]1NC(=O)[C@H](CC(C)C)NC(=O)[C@@H]2CNC(=O)C[C@H](NC1=O)C(=O)N[C@@H](Cc1c[nH]c3ccccc13)C(=O)N[C@@H](Cc1ccccc1)C(=O)N2 (cyclo(D(NH(β-GlcNAc))DWF[Dap]L); lactam 2-5), the UB [1] is reported as “inactive”, the KD/Ki [2] is reported as 2.4 nM and the KD/Ki [3] is reported as 0.85 nM. The KD/Ki [4] was 4 nM, the KD/Ki [5] was 4.1 nM and the KD/Ki [6] was 7.4 nM.
